ABCB6 inh MLPCN – blocks the human ABCB6 transporter. AID 602162. K562-ABCB6 porphyrin accumulation, flow cytometry, 1 h; hits give low values. 360,000 tested, 0.19% active. fluorescence ratio to DMSO, % at 10 µM;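 active = fluorescence ratio to DMSO below 75%, the collection mean minus 3 SD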;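 note: signal is porphyrin accumulated inside mitochondria; 100% equals median channel fluorescence of DMSO control wells; lower ratio means ABCB6 inhibition with less porphyrin fluorescence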
iPSC survival up – enhancers of human iPSC single-cell survival | survival enhancement, % at 20 µM | 360,000 tested, 0.044% active | AID 602274 | hiPSC single-cell survival, ATPlite luminescence; 100% = ROCK inhibitor wells, 0% = DMSO; in the data active = survival enhancement above about 18%;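 note: cells exposed to compounds for 16 hours before the ATP read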
PG9 binder – PG9 antibody binding by small molecule. TR-FRET gp120-PG9 antibody binding. inhibition, % at 6.7 µM. 360,000 tested, 0.43% active; in the data active = inhibition above about 8.5%
Arr AP2 block – blocks beta-arrestin peptide binding to AP2 adaptin. FITC-arrestin peptide / GST-AP2 beads, flow cytometry; AP2 beta2 appendage carries R879A mutation. inhibition, % at 10 µM. 340,000 tested, 0.31% active;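 active = inhibition above a set limit, near 3 SD of compounds lacking own fluorescence, cut at about 54% in these data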;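 note: plate controls were DMSO wells for no effect and 5 µM unlabelled arrestin peptide for full effect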
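Material – GST-tagged AP2 beta2-adaptin appendage (R879A) on 4 µm glutathione beads · Probe or stimulus – fluorescein-tagged arrestin peptide at 50 nM final · Timing – 12 min plus 1 h, RT · Detection – bead flow cytometry, FITC channel · Read-out basis – inhibition as reduced fluorescein signal on beads, percent · Medium – PBS plus Tween 20 (0.05%) and BSA (0.1%)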
Arr AP2 CP1 – inhibitors of human beta-arrestin and AP2 interaction; shares compounds with Arr AP2 block; GST-AP2 beads, FITC arrestin peptide binding, flow cytometry; GST-fused beta2-adaptin appendage, R879A mutant; inhibition, % at 10 µM; 1,300 tested, 2% active;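 active = inhibition above a set limit, roughly 3 SD of non-fluorescent compound noise, cut at about 38% in these data; inactive = inhibition at or below that limit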;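 note: loss of bead fluorescence from 50 nM FITC arrestin peptide bound to appendage; 0% = negative control wells and 100% = excess unlabelled arrestin peptide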
GST-FITC bead – disrupts GST binding to glutathione beads, arrestin-AP2 artifact | shares compounds with Arr AP2 block | GST-fluorescein binding to GSH beads, fluorescence, counter-screen | inhibition, % at 10 µM | 1,300 tested, 2% active | AID 588338;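 active = inhibition above 50%, about 3 SD of the inhibition seen with non-fluorescent compounds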;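 note: fluorescein maleimide labelled GST captured on 4 micron glutathione beads; higher means more loss of bead fluorescence from quenching or blocked binding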
* = called active by the depositor; / = no result shown. Shown are actives, neighbours in structure and some others; about 0.89% of the full set was active somewhere.

SMILES	ABCB6 inh MLPCN	iPSC survival up	PG9 binder	Arr AP2 block	Arr AP2 CP1	GST-FITC bead
c1ccn2cc(-c3ccc4c(c3)OCCO4)nc2c1	96	-5	-1	58*	-5	-4
CC(C)c1ccc2[nH]c(O)c(N=NC(=O)c3cccc(S(=O)(=O)Nc4ccccc4Cl)c3)c2c1	95	1	0	100*	-4	-5
CC(=O)Nc1ccc(NC(=O)CCc2nc3sc4c(c3c(=O)[nH]2)CCCC4)cc1	99	0	-1	-1	/	/
CC1=CC(=C(C#N)C#N)C=C(C)N1CCN1CCN(C(=O)Nc2ccc(Cl)c(Cl)c2)CC1	100	3	1	22	/	/
CCOC(=O)C1=C(COC(=O)C(C)(C)Oc2ccc(Cl)cc2)NC(=O)NC1C (stereo not given)	103	0	-2	19	-6	-5
Cc1cc(NC(=O)c2cnn3c(C(F)(F)F)cc(-c4ccc(Br)cc4)nc23)no1	95	4	0	6	-6	-7
O=C1c2ccccc2C2Cc3nnccc3CN12 (stereo not given)	/	/	0	/	/	/
CCn1cnc2cc(NS(=O)(=O)c3ccc(OC)c(OC)c3)ccc21	96	0	-3	61*	2	-5
COC(=O)C1=C(C)N(C)C(=NCc2ccc(OC)cc2)NC1c1cccc(C(F)(F)F)c1 (stereo not given)	/	/	-2	/	/	/
CCOC(=O)C1=C(COC(=O)Cc2ccc(Cl)cc2)NC(=O)NC1C (stereo not given)	96	0	-2	4	9	1
CC(C)c1ccc(NC(=O)c2ccccc2NC(=O)C2CCCCC2C(=O)O)cc1 (stereo not given)	93	0	1	54*	-6	-6
COc1ccc(N2CCN(S(=O)(=O)CCNC(=O)/C=C/c3ccc4c(c3)OCO4)CC2)cc1	98	0	2	63*	0	-1
C[C@H]1[C@@H](c2ccccc2)Oc2c(Cl)cccc2S(=O)(=O)N1C	/	/	0	/	/	/
COc1ccc(NC(=O)c2ccco2)cc1NC(=O)c1ccccc1[N+](=O)[O-]	104	0	-2	55*	3	3
CCCCCCCCN1C(=O)[C@@H](CC(=O)NCCCOC)C[C@@]2(C(=O)OC)C1=C[C@H](C(C)(C)C)O[C@@H]2C	/	/	1	/	/	/
C[C@@H]1C=CCCO[C@]12C(=O)N(Cc1ccc(F)cc1)c1ccccc12	/	/	2	/	/	/
Clc1ccccc1CN1CCN(c2ncccn2)CC1	98	0	-1	58*	-10	-1
COc1ccc(C(=O)NNC2=Nc3cccc4cccc2c34)cc1	99	-1	-16	15	/	/
CC(=O)NCC1CCCN(c2nc3nonc3nc2N(C)Cc2ccccc2)C1 (stereo not given)	103	1	-3	59*	-17	-6
CN(c1ccccc1)c1nc(N)c(C#N)c(CC#N)c1C#N	98	-1	-1	62*	-11	-3
CN(Cc1cccc(F)c1)C(=O)c1cc(S(=O)(=O)N2CCOCC2)ccc1N1CCCC1	106	0	-1	-2	-4	-4
CCOc1ccccc1NC(=O)Nc1cnccn1	86	-1	-2	103*	1	16
COC(=O)c1cc(Br)c(=O)n(CCc2ccccc2)c1	98	0	1	20	/	/
CC1(C(=O)NS(=O)(=O)c2ccccc2C(F)(F)F)CCN1C(=O)CC1CCCCC1 (stereo not given)	99	8	2	/	/	/
CSc1cccc(NC(=S)NN/C(=N/S(=O)(=O)c2ccccc2)N2CCCC2)c1	/	/	0	/	/	/
COc1ccc(NC(=S)N(CCCN2CCCC(C)C2)Cc2cccs2)cc1 (stereo not given)	98	-1	1	54*	5	-7
CC(=O)Nc1ccc(NC(=O)Nc2cc(C)cc(C)c2)cc1	97	0	0	-4	/	/
Cc1ccc(C(=O)NCC(=O)OCC(=O)c2c(N)n(C)c(=O)n(C)c2=O)s1	105	2	0	75*	-12	3
O=C(c1cnn2c(C(F)(F)F)cc(-c3ccc(Br)cc3)nc12)N1CCOCC1	104	-1	1	0	/	/
C/C(=N\NC(=O)c1cc(-c2ccncc2)nc2ccccc12)c1ccc(N2CCOCC2)cc1	92	1	-2	111*	-13	0
